Assay results published in ChEMBL document CHEMBL1148785, “Second generation tetrahydroquinoline-based protein farnesyltransferase inhibitors as antimalarials” (J Med Chem, 2007).
Values joined by “and” are separate entries in the source; they are usually repeats but may differ in a detail not shown here. Equal values may be shown once.

Experiments:
Plasmodium falciparum [1] = assay: Inhibition of Plasmodium falciparum protein farnesyltransferase at 5 nM by scintillation proximity assay
Plasmodium falciparum [2] = assay: Antimalarial activity against Plasmodium falciparum 3D7; format: functional; settings: read-out: ED50 (the source's name)
Summary of the method: (§1)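 Asynchronous culture in type A+ erythrocytes at 0.5% parasitemia and 0.5% hematocrit, grown in RPMI-1640 with 20% heat-inactivated human A+ plasma. Compound was serially diluted from a top final 5 µM, with DMSO vehicle as 100% growth. Plates ran 48 h at 37 °C under 5% CO2/5% O2/90% N2, then [3H]-hypoxanthine (0.3 µCi) for 24 h. Filter-harvested counts were corrected for the uninfected-RBC background. ED50 by linear regression; duplicates averaged.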

Plasmodium falciparum [3] = assay: Antimalarial activity against Plasmodium falciparum K1; format: functional; settings: read-out: ED50 (the source's name); summary of the method: as §1
Plasmodium falciparum [4] = assay: Inhibition of Plasmodium falciparum protein farnesyltransferase at 0.5 nM by scintillation proximity assay
Plasmodium falciparum [5] = assay: Inhibition of Plasmodium falciparum protein farnesyltransferase at 50 nM by scintillation proximity assay

Row | Structure (SMILES) | inhibition (Plasmodium falciparum [1]) [%] | EC50 (Plasmodium falciparum [2]; Plasmodium falciparum, 3D7) [nM] | EC50 (Plasmodium falciparum [3]; Plasmodium falciparum, K1) [nM] | inhibition (Plasmodium falciparum [4]) [%] | inhibition (Plasmodium falciparum [5]) | EC50 (Plasmodium falciparum [2]) [nM] | EC50 (Plasmodium falciparum [3]) [nM]
1 | COC(=O)N1CCC(CN(C2Cc3cc(C#N)ccc3N(Cc3cncn3C)C2)S(=O)(=O)c2ccccc2)CC1 (stereo not given) | 93 | 50 | 70 | 43 | 98% | – | –
2 | COC(=O)c1ccsc1S(=O)(=O)N(CC1CCN(C(=O)OC)CC1)C1Cc2cc(C#N)ccc2N(Cc2cncn2C)C1 (stereo not given) | 61 | 2300 | 1900 | 10 | 92% | – | –
3 | COC(=O)N1CCC(CN(C2Cc3cc(C#N)ccc3N(Cc3cncn3C)C2)S(=O)(=O)C2CC2)CC1 (stereo not given) | 3 | > 5000 | 3950 | 0 | 37% | – | –
4 | Cn1cnc(CN2CC(N(Cc3ccc(S(C)(=O)=O)cc3)S(=O)(=O)c3cn(C)cn3)Cc3cc(-c4ccccc4)ccc32)c1 (stereo not given) | 84 | 270 | 450 | 32 | 98% | – | –
5 | CCS(=O)(=O)N1CCC(CN(C2Cc3cc(C#N)ccc3N(Cc3cncn3C)C2)S(=O)(=O)c2ccccn2)CC1 (stereo not given) | 56 | 75 | 55 | 94 | 98% | – | –
6 | COC(=O)NCCCCN(C1Cc2cc(C#N)ccc2N(Cc2cncn2C)C1)S(=O)(=O)c1ccccn1 (stereo not given) | 84 | 230 | – | 25 | 99% | – | –
7 | Cn1cncc1CN1CC(N(Cc2ccc(S(C)(=O)=O)cc2)S(=O)(=O)c2cccc(F)c2)Cc2cc(C#N)ccc21 (stereo not given) | 67 | 600 | – | 8 | 96% | – | –
8 | Cc1ccsc1S(=O)(=O)N(Cc1ccc(S(C)(=O)=O)cc1)C1Cc2cc(C#N)ccc2N(Cc2cncn2C)C1 (stereo not given) | 55 | 830 | – | 13 | 97% | – | –
9 | CNC(=O)c1ccc2c(c1)CC(N(CC(=O)NC(C)(C)C)S(=O)(=O)c1cn(C)cn1)CN2Cc1cncn1C (stereo not given) | 20 | 1200 | – | 12 | 69% | – | –
10 | CCS(=O)(=O)c1ccc(CN(C2Cc3cc(C#N)ccc3N(Cc3cncn3C)C2)S(=O)(=O)c2cn(C)cn2)cc1 (stereo not given) | 100 | 40 | – | 77 | 100% | – | –
11 | Cn1cncc1CN1CC(N(Cc2cccc(-n3cccn3)c2)S(=O)(=O)c2ccccn2)Cc2cc(C#N)ccc21 (stereo not given) | 52 | 850 | 850 | – | 90% | – | –
12 | Cn1cncc1CN1CC(N(Cc2cccc(-n3cncn3)c2)S(=O)(=O)c2ccccn2)Cc2cc(C#N)ccc21 (stereo not given) | 11 | 450 | 590 | – | 53% | – | –
13 | Cn1cnc(S(=O)(=O)N(CCN2C(=O)c3ccccc3C2=O)C2Cc3cc(C#N)ccc3N(Cc3cncn3C)C2)c1 (stereo not given) | 97 | 14 | 18 | – | 98% | – | –
14 | COC(=O)N1CCC(CN(C2Cc3cc(C#N)ccc3N(Cc3cncn3C)C2)S(=O)(=O)c2cccnc2)CC1 (stereo not given) | 93 | 100 | – | 48 | 99% | – | –
15 | CN(C)CC(=O)N(Cc1ccccc1F)C1Cc2cc(C#N)ccc2N(Cc2cncn2C)C1 (stereo not given) | 16 | 2700 | – | 0 | – | – | –
16 | Cn1cncc1CN1CC(N(CCCCN2C(=O)c3ccccc3C2=O)S(=O)(=O)c2ccccn2)Cc2cc(C#N)ccc21 (stereo not given) | 63 | 820 | 3600 | – | 92% | – | –
17 | Cn1cncc1CN1CC(N(CC2CCNCC2)S(=O)(=O)c2ccccn2)Cc2cc(C#N)ccc21 (stereo not given) | 6 | – | – | 0 | 18% | – | –
18 | Cn1cncc1CN1CC(N(Cc2cccnc2)S(=O)(=O)c2ccccn2)Cc2cc(C#N)ccc21 (stereo not given) | 89 | 105 | 490 | – | 95% | – | –
19 | COC(=O)c1ccc(CN(C2Cc3cc(C#N)ccc3N(Cc3cncn3C)C2)S(=O)(=O)c2cn(C)cn2)cc1 (stereo not given) | 10 | – | – | 1 | 62% | – | –
20 | Cc1nn(-c2ccccc2)nc1CN(C1Cc2cc(C#N)ccc2N(Cc2cncn2C)C1)S(=O)(=O)c1ccccn1 (stereo not given) | 66 | 140 | 600 | – | 97% | – | –
21 | Cn1cnc(S(=O)(=O)N(Cc2ccc(S(=O)(=O)c3ccccc3)cc2)C2Cc3cc(C#N)ccc3N(Cc3cncn3C)C2)c1 (stereo not given) | 90 | 390 | – | 30 | 99% | – | –
22 | Cn1cncc1CN1CC(N(CC(N)=O)S(=O)(=O)c2ccccn2)Cc2cc(C#N)ccc21 (stereo not given) | 37 | 1600 | 2200 | – | 82% | – | –
23 | COC(=O)N1CCC(CN(C2Cc3cc(C#N)ccc3N(Cc3cncn3C)C2)S(=O)(=O)c2nccn2C)CC1 (stereo not given) | 67 | 38 | – | 15 | 96% | – | –
24 | C=C(Br)CN(C1Cc2cc(C#N)ccc2N(Cc2cnc[nH]2)C1)S(=O)(=O)c1cn(C)cn1 (stereo not given) | – | 120 | – | – | 94% | – | –

Row | Structure (SMILES) | inhibition (Plasmodium falciparum [1]) [%] | EC50 (Plasmodium falciparum [2]; Plasmodium falciparum, 3D7) [nM] | EC50 (Plasmodium falciparum [3]; Plasmodium falciparum, K1) [nM] | inhibition (Plasmodium falciparum [4]) [%] | inhibition (Plasmodium falciparum [5]) | EC50 (Plasmodium falciparum [2]) [nM] | EC50 (Plasmodium falciparum [3]) [nM]
25 | Cc1c(S(=O)(=O)N(Cc2cc(Br)ccc2F)C2Cc3cc(C#N)ccc3N(Cc3cncn3C)C2)ncn1C (stereo not given) | 87 | 850 | – | 13 | 98% | – | –
26 | Cn1cnc(S(=O)(=O)N(Cc2ccccc2)C2Cc3cc(C#N)ccc3N(Cc3cnc[nH]3)C2)c1 (stereo not given) | – | 120 | – | – | 93% | – | –
27 | Cn1cncc1CN1CC(N(Cc2ccc(Br)cc2)S(=O)(=O)c2ccccn2)Cc2cc(C#N)ccc21 (stereo not given) | 15 | 520 | 750 | – | 66% | – | –
28 | CCS(=O)(=O)c1ccc(CN(C2Cc3cc(C#N)ccc3N(Cc3cncn3C)C2)S(=O)(=O)c2ncn(C)c2C)cc1 (stereo not given) | 76 | 640 | – | 10 | 97% | – | –
29 | Cn1cncc1CN1CC(N(CCN2C(=O)c3ccccc3C2=O)S(=O)(=O)c2ccccn2)Cc2cc(C#N)ccc21 (stereo not given) | 77 | 1880 | – | 46 | 96% | – | –
30 | Cn1cncc1CN1CC(N(Cc2ccccc2F)C(=O)c2c[nH]cn2)Cc2cc(C#N)ccc21 (stereo not given) | 88 | 75 | – | 39 | – | – | –
31 | Cn1cnc(S(=O)(=O)N(Cc2ccccc2F)C2Cc3cc(C#N)ccc3N(Cc3cncn3C)C2)c1 (stereo in doubt; 110) [listing 1 of 2 here] | 99 | – | – | 65 | 100% | – | –
32 | Cn1cncc1CN1CC(N(Cc2ccccc2F)C(=O)c2cnns2)Cc2cc(C#N)ccc21 (stereo not given) | 66 | 340 | – | 13 | – | – | –
33 | COCC(=O)N(Cc1ccccc1F)C1Cc2cc(C#N)ccc2N(Cc2cncn2C)C1 (stereo not given) | 19 | 290 | – | 11 | 56% | – | –
34 | Cn1cnc(S(=O)(=O)N(Cc2ccccc2F)C2Cc3cc(C#N)ccc3N(Cc3cncn3C)C2)c1 (stereo in doubt; 212) [listing 1 of 2 here] | 76 | – | – | 12 | 96% | – | –
35 | Cn1cnc(CN2CC(N(CC3CCN(C(=O)OC(C)(C)C)CC3)S(=O)(=O)c3ccccn3)Cc3cc(-c4ccccc4)ccc32)c1 (stereo not given) | 15 | 2700 | – | 0 | 22% | – | –
36 | Cc1oncc1CN(C1Cc2cc(C#N)ccc2N(Cc2cncn2C)C1)S(=O)(=O)c1ccccn1 (stereo not given) | 62 | 450 | 2800 | – | 94% | – | –
37 | Cn1cnc(CN2CC(N(CC3CCN(C(=O)OC(C)(C)C)CC3)S(=O)(=O)c3cn(C)cn3)Cc3cc(-c4ccccc4)ccc32)c1 (stereo not given) | 10 | 860 | – | 0 | 33% | – | –
38 | COC(=O)N(Cc1ccccc1F)C1Cc2cc(C#N)ccc2N(Cc2cncn2C)C1 (stereo not given) | 9 | 2900 | – | 6 | 26% | – | –
39 | Cn1cnc(S(=O)(=O)N(Cc2ccc(-n3cncn3)cc2)C2Cc3cc(C#N)ccc3N(Cc3cncn3C)C2)c1 (stereo not given) | 54 | 330 | 340 | – | 93% | – | –
40 | CCC(C)NC(=O)c1ccc2c(c1)CC(N(CC(=O)NC(C)(C)C)S(=O)(=O)c1cn(C)cn1)CN2Cc1cncn1C (stereo not given) | 2 | > 5000 | – | 0 | 35% | – | –
41 | Cn1cncc1CN1CC(N(Cc2ccc(C(F)(F)F)o2)S(=O)(=O)c2ccccn2)Cc2cc(C#N)ccc21 (stereo not given) | 39 | 750 | 690 | – | 84% | – | –
42 | COC(=O)N1CCC(CN(C2Cc3cc(C#N)ccc3N(Cc3cncn3C)C2)S(=O)(=O)c2ccccn2)CC1 (stereo not given) | – | – | – | – | 98% and 100% (2×) | – | –
43 | Cn1cnc(S(=O)(=O)N(CC(=O)NC(C)(C)C)C2Cc3cc(C(=O)NCc4ccccc4)ccc3N(Cc3cncn3C)C2)c1 (stereo not given) | 1 | 4600 | – | 0 | 59% | – | –
44 | Cn1cnc(S(=O)(=O)N(CC(=O)OC(C)(C)C)C2Cc3cc(C#N)ccc3N(Cc3cncn3Cc3ccccc3)C2)c1 (stereo not given) | 45 | 150 | 140 | 22 | – | – | –
45 | Cn1cnc(S(=O)(=O)N(Cc2ccccc2F)C2Cc3cc(C#N)ccc3N(Cc3cncn3C)C2)c1 (stereo in doubt; 110) [listing 2 of 2 here] | – | – | – | – | – | 18 | 18
46 | Cn1cnc(S(=O)(=O)N(Cc2ccccc2F)C2Cc3cc(C#N)ccc3N(Cc3cncn3C)C2)c1 (stereo in doubt; 212) [listing 2 of 2 here] | – | – | – | – | – | 580 | 500
47 | Cn1cncc1CN1CC(N(Cc2cccc(-n3cccc3)c2)S(=O)(=O)c2ccccn2)Cc2cc(C#N)ccc21 (stereo not given) | 69 | 143 | 617 | – | 97% | – | –
